Bioassay records as filed in PubChem.
M1 PAM: positive allosteric modulators of human M1 muscarinic receptor; AID 588819; hit rate 0.088% among 360,000; CHO-K1 hM1, Fluo-8 calcium fluorescence, ACh EC20; 0% = ACh EC20, 100% = maximal ACh; activation, % at 3 µM; P11229; in the data active = activation above about 19%, passing the limit was not always enough
Target sequence (P11229 whole entry, looked up): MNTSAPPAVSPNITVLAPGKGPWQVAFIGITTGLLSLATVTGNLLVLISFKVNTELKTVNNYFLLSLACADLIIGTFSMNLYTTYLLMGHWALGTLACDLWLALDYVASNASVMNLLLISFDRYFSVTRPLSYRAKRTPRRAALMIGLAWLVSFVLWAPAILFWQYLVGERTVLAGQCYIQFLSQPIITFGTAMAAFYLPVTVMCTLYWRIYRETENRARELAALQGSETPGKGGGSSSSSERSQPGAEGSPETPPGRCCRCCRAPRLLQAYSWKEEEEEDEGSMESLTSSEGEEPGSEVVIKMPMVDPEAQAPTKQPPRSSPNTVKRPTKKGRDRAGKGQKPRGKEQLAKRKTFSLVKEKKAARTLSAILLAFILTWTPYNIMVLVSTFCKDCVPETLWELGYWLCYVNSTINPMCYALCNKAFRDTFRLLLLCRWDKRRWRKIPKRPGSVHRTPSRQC
M1 ag: agonists of human M1 muscarinic receptor. CHO-K1 hM1, Fluo-8 calcium fluorescence, agonist mode; 0% DMSO, 100% acetylcholine EC100. P11229. activation, % at 3 µM. AID 588814. hit rate 0.33% among 360,000;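 active = activation above the run's mean compound activation plus 3 SD, cut at about 16% in these data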;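 note: peak over basal fluorescence ratio within a 140 s kinetic read after compound addition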
TAAR1 ag: agonists of human TAAR1; Q96RJ0; CHO RD-HGA16 TAAR1, Fluo-8 calcium fluorescence; vehicle wells 0%, saturating PEA agonist 100%; activation, % at 3 µM; hit rate 0.99% among 360,000; AID 624467;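 active = activation above the mean activation of all test compounds in the run plus 3 SD, cut at about 38% in these data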
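Assay system – CHO-derived RD-HGA16 cells with stable Gα16 and human TAAR1 · Compound dosing – one-point dosing at 3 µM (nominal) · Incubation – 17-24 h seeding, 75 min 37 °C dye, 30 min RT · Measured by – kinetic Fluo-8 calcium fluorescence · Control set – DMSO vehicle as 0%, PEA at EC100 as 100% · Repeats – single well for each compound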
TAAR1 antag: human TAAR1 antagonism; hit rate 1.5% among 360,000; CHO RD-HGA16 TAAR1, Fluo-8 calcium fluorescence, antagonist; Q96RJ0; inhibition, % at 3 µM;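 active = inhibition above a per-plate cutoff, the mean inhibition of test compounds on that plate plus 3 SD, cut at about 49% in these data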;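 note: 0% = DMSO plus EC80 beta-PEA response and 100% = DMSO alone without agonist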
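Test system: CHO RD-HGA16 cells bearing hTAAR1 | Reagent: β-PEA, EC80 | Compound dosing: 3 µM, single point | Schedule: Dye loading 75 min at 37 °C, then 30 min room temperature | Signal: Calcium fluorescence with Fluo-8 | Evaluation: Percent inhibition of PEA-evoked calcium signal, max/basal emission ratio | Control set: DMSO-only wells and EC80 β-PEA-stimulated wells | Repeats: Singlicate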
CHRM1 antagonist: antagonists of human M1 muscarinic receptor; AID 588852; CHO-K1 hM1, Fluo-8 calcium fluorescence, ACh EC80 antagonist; hit rate 1.3% among 360,000; inhibition, % at 3 µM; P11229;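 active = percent inhibition above its own plate's cutoff, namely the mean of that plate's compound wells plus 3 SD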;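 note: peak over basal fluorescence ratio during 140 s after agonist addition; 0% = ACh EC80 plus DMSO and 100% = DMSO alone without agonist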
TAAR1 ag confirm: confirmation of human TAAR1 agonists; hit rate 82% among 2,400; CHO RD-HGA16 TAAR1, Fluo-8 calcium fluorescence; scaled: DMSO 0%, maximal phenethylamine 100%; activation, % at 3 µM; AID 651783; shares compounds with TAAR1 ag;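 active = activation above a cutoff set at the run's mean compound activation plus 3 SD, cut at about 39% in these data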
Ga16 ag counter: counter-screen for TAAR1 agonists: nonselective agonists in parental cells; activation, % at 3 µM; hit rate 50% among 2,400; CHO-Ga16 parental, Fluo-8 calcium fluorescence; normalized to maximal ATP response, DMSO zero; shares compounds with TAAR1 ag;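 active = activation above the run cutoff, the mean activation over all tested wells plus 3 SD, cut at about 12% in these data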;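 note: 0% = DMSO wells and 100% = maximal ATP response on the peak over basal ratio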
TAAR1 desensitize: human TAAR1 agonist that also desensitizes the receptor. CHO RD-HGA16 hTAAR1, Fluo-8 calcium, beta-PEA response inhibition. inhibition, % at 3 µM. shares compounds with TAAR1 ag. hit rate 46% among 2,400;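 active = inhibition above the run cutoff, the mean inhibition of all test compounds plus 3 SD, cut at about 49% in these data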;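 note: beta-PEA stimulus applied at its EC80; loss of beta-PEA calcium signal after compound pretreatment read as receptor desensitization; 0% = DMSO with beta-PEA at EC80 and 100% = DMSO alone without agonist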
Ga16 nonsel ant: counter-screen for TAAR1 agonists: nonselective Ga16 antagonists. inhibition, % at 3 µM. hit rate 39% among 2,400. AID 651952. CHO-Ga16 ATP-induced calcium, Fluo-8 fluorescence. shares compounds with TAAR1 ag;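 active = inhibition above the plate's mean compound inhibition plus 3 SD, computed per plate, cut at about 22% in these data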;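 note: 0% = EC80 ATP with DMSO and 100% = DMSO wells without ATP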
* hit, by the source's call; . = not tested or not shown. Hits are enriched below; roughly 3.4% of the tested compounds scored in any of these assays.

SMILES	M1 PAM	M1 ag	TAAR1 ag	TAAR1 antag	CHRM1 antagonist	TAAR1 ag confirm	Ga16 ag counter	TAAR1 desensitize	Ga16 nonsel ant
CCOc1cccc(-c2c(C(=O)N/N=C/c3ccsc3)nnn2-c2nonc2N)c1	16	19*	118*	20	-5	136*	93*	67*	27*
COC(=O)[C@@]12C[C@@H](CC(=O)NCCCCc3ccccc3)C(=O)N(Cc3ccc4c(c3)OCO4)C1=CCC(C)(C)C2	.	.	1	-61	.	.	.	.	.
COC(=O)C1=C(C)N(Cc2cccc(C(F)(F)F)c2)C(=NCc2cc(OC)c(OC)c(OC)c2)NC1c1ccc(F)cc1 (stereo unspecified)	.	.	60*	52*	.	23	16*	17	30*
COc1ccc(C(c2nnnn2CCc2ccccc2)N2CCN(C3CCCC3)CC2)cc1 (stereo unspecified)	-6	-6	71*	54*	12	85*	2	61*	6
O=C(NCc1ccccc1)C(C1CC1)n1c(=O)c(-c2ccco2)nc2ccccc21 (stereo unspecified)	.	.	2	4	.	.	.	.	.
Cn1c2ccccc2c(=O)c2c(=O)n(C3CCCCC3)c(-c3cccs3)nc21	-10	-8	54*	8	13	104*	75*	61*	22*
CCc1cc2c(nc1CC)CCCN2Cc1ccc(Br)cc1	.	.	0	-2	.	.	.	.	.
CCCCC(=O)NNC(=S)NC(=O)c1ccc(C)cc1	-2	39*	98*	36	0	83*	82*	38	40*
COc1ccc(CN2C(=O)CN(S(C)(=O)=O)CC2(C)C(=O)Nc2c(C)cccc2C)cc1OC (stereo unspecified)	.	.	1	-14	.	.	.	.	.
Cc1ccc(-c2nc(-c3ccncc3)no2)cc1	1	-7	5	-28	-3	.	.	.	.
CCCCNC(=O)C1C(c2ccc(OC)cc2)=Nc2ccccc2N1C(=O)c1ccncc1 (stereo unspecified)	.	.	4	-14	.	.	.	.	.
O=C(NNC(=S)NC(=O)c1ccccc1)c1cccc([N+](=O)[O-])c1	-2	17*	96*	29	2	84*	65*	28	20
Cc1nc2ccccc2n1C(c1cccnc1)c1nc2ccccc2[nH]1 (stereo unspecified)	.	.	2	-12	.	.	.	.	.
COCCN(Cc1ccccc1)C(=O)Cc1ccc(OC)c(S(=O)(=O)N2CCOCC2)c1	4	-1	2	-22	-10	.	.	.	.
CCCCNC(=O)C(NC(=O)c1cccs1)C(=O)c1ccccc1 (stereo unspecified)	.	.	2	-19	.	.	.	.	.
CCn1c(=NC(=O)c2ccc(N3C(=O)CCC3=O)cc2)sc2c(OC)ccc(OC)c21	-11	-7	0	47	18	.	.	.	.
C=CCOC(=O)CCC(=O)Nc1cccc2ccccc12	8	-3	3	-21	-24	.	.	.	.
Cc1nc2sc(C(c3ccco3)N3CCc4ccccc4C3)c(O)n2n1 (stereo unspecified)	8	-4	76*	54*	-12	96*	8	70*	4
O=C(C1CCCN(S(=O)(=O)c2cccc3nsnc23)C1)N1CCc2ccccc2C1 (stereo unspecified)	-8	-2	47*	3	-13	54*	10	43	23*
C=CCc1cc(OC)ccc1OCCOCCN1CCc2ccccc2C1	-14	-15	48*	-12	-9	56*	6	13	4
Cc1c(C(=O)NCc2cccc([N+](=O)[O-])c2)sc(=O)n1Cc1ccc(C(C)C)cc1	-1	-5	0	36	-5	.	.	.	.
Cc1ccc(Cc2c(-c3ccccc3)nc3c(Cl)cc(C(F)(F)F)cn23)cc1	17	10	5	-5	-30	.	.	.	.
NCCc1c(-c2ccccc2)n(-c2ccccc2)c2ccccc12	-3	-7	61*	63*	6	85*	51*	96*	34*
Cc1cc2nc(-c3ccc(F)cc3)c(CC(C)(C)C)n2c(C)c1Br	-9	-2	3	-16	-3	.	.	.	.
Cc1ccc2nc(CN(C)C(=O)[C@H](CCc3ccccc3)NC(=O)[C@H]3O[C@@H](n4cnc5c(N)ncnc54)[C@H](O)[C@@H]3O)[nH]c2c1	.	.	1	12	.	.	.	.	.
SMILES	M1 PAM	M1 ag	TAAR1 ag	TAAR1 antag	CHRM1 antagonist	TAAR1 ag confirm	Ga16 ag counter	TAAR1 desensitize	Ga16 nonsel ant
Cc1ccc(S(=O)(=O)n2nc(OC(=O)c3c(F)cccc3Cl)cc2N)cc1	8	-1	60*	8	-13	65*	27*	25	19
O=C(Cn1nnc(-c2ccc3c(c2)OCO3)n1)NCc1ccccc1	5	-4	3	-12	1	.	.	.	.
COc1nc(NC(C)(C)C)nc(Oc2ccc(=O)n(-c3ccccc3)n2)n1	6	-2	18	5	-8	.	.	.	.
Cn1c(=O)cc(Nc2ccc(Cl)cc2)[nH]c1=O	-2	-3	48*	8	4	67*	0	44	13
CCCN(C(=O)c1cn(CCC)c2ccccc12)c1ccc(Oc2cccnc2)cc1	.	.	-2	14	.	.	.	.	.
CCOC(=O)C1=C(Cc2ccc(C)cc2)C(=O)c2ccccc2C1=O	.	.	54*	54*	.	19	23*	42	44*
COc1ccc(Cl)cc1NC(=O)c1cccc(S(=O)(=O)Nc2c(C)n(C)n(-c3ccccc3)c2=O)c1	.	.	17	22	.	.	.	.	.
C[C@@H]1C=CCCO[C@]12C(=O)N(Cc1ccccc1C(F)(F)F)c1cccc(Br)c12	.	.	-2	-33	.	.	.	.	.
COc1cc(C(=O)NNC(=S)NC(=O)c2ccc(Cl)cc2)cc(OC)c1OC	-14	33*	141*	86*	0	93*	84*	67*	43*
CC(CCc1ccc(O)cc1)N(C)CCc1ccccc1 (stereo unspecified)	-30	-14	49*	6	56*	61*	5	5	-6
Oc1cc2c(c(Cl)c1O)CCNCC2c1ccccc1 (stereo unspecified)	-6	-6	44*	-10	-11	73*	3	57*	10
CC(Nc1ncnc2sccc12)c1ccccc1 (stereo unspecified)	-12	3	5	14	25	.	.	.	.
NC(Cc1ccc(Cl)cc1)c1csc(Nc2cc(Oc3ccccc3)ncn2)n1 (stereo unspecified)	-8	1	34	28	17	.	.	.	.
